According to ChEMBL document CHEMBL1155477, “Benzothiophene containing Rho kinase inhibitors: Efficacy in an animal model of glaucoma” (Bioorg Med Chem Lett, 2010):
Converted amounts (≈) assume the structure as drawn. Blank lines part the entries; values can stand above or below the compound they belong to. The source made the active and inactive calls. No cut-off for these calls is given here.

Tests used:
[1] = target: T1, Rho-associated protein kinase 1 (Homo sapiens, UniProt Q13464); assay: Inhibition of ROCK1 assessed as ATP cunsumption
Target sequence in this assay (Q13464 whole entry): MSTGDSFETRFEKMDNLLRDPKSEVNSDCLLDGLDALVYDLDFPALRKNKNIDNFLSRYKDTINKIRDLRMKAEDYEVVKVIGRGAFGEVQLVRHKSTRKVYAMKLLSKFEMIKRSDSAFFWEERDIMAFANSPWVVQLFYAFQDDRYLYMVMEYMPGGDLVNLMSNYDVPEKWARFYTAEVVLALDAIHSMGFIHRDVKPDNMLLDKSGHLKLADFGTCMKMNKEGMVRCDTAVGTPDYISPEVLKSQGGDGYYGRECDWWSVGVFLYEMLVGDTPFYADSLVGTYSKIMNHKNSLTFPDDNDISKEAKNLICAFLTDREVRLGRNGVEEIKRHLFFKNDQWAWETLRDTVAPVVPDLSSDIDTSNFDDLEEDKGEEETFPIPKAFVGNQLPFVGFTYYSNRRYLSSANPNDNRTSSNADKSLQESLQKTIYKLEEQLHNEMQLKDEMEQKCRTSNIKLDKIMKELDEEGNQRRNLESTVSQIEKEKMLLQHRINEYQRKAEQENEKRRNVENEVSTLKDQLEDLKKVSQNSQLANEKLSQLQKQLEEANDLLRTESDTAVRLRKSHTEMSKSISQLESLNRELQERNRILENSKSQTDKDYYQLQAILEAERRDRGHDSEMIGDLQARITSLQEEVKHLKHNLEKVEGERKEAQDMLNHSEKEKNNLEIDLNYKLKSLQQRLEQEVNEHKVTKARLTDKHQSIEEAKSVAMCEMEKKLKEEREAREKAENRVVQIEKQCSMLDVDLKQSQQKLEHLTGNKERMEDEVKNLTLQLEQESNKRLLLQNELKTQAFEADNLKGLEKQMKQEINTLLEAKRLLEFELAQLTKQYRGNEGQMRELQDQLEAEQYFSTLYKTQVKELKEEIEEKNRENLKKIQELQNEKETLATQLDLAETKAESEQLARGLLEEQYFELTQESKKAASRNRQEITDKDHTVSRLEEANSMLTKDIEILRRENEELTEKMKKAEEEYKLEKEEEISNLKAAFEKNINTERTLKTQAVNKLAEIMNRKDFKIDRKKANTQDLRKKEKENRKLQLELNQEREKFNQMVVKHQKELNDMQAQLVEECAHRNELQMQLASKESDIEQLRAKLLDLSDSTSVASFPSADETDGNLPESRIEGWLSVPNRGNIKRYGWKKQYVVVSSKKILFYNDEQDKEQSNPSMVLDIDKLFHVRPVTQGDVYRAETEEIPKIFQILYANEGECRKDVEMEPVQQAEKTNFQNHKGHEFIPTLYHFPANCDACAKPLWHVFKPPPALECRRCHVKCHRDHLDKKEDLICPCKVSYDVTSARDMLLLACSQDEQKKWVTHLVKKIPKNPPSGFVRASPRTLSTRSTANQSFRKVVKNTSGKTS

[2] = target: T1, Rho-associated protein kinase 1; assay: Inhibition of ROCK1 in human GTM3 cells up to 10 uM by impedance assay; format: cell-based
Target sequence in this assay (Q13464 2-1354 limits assumed): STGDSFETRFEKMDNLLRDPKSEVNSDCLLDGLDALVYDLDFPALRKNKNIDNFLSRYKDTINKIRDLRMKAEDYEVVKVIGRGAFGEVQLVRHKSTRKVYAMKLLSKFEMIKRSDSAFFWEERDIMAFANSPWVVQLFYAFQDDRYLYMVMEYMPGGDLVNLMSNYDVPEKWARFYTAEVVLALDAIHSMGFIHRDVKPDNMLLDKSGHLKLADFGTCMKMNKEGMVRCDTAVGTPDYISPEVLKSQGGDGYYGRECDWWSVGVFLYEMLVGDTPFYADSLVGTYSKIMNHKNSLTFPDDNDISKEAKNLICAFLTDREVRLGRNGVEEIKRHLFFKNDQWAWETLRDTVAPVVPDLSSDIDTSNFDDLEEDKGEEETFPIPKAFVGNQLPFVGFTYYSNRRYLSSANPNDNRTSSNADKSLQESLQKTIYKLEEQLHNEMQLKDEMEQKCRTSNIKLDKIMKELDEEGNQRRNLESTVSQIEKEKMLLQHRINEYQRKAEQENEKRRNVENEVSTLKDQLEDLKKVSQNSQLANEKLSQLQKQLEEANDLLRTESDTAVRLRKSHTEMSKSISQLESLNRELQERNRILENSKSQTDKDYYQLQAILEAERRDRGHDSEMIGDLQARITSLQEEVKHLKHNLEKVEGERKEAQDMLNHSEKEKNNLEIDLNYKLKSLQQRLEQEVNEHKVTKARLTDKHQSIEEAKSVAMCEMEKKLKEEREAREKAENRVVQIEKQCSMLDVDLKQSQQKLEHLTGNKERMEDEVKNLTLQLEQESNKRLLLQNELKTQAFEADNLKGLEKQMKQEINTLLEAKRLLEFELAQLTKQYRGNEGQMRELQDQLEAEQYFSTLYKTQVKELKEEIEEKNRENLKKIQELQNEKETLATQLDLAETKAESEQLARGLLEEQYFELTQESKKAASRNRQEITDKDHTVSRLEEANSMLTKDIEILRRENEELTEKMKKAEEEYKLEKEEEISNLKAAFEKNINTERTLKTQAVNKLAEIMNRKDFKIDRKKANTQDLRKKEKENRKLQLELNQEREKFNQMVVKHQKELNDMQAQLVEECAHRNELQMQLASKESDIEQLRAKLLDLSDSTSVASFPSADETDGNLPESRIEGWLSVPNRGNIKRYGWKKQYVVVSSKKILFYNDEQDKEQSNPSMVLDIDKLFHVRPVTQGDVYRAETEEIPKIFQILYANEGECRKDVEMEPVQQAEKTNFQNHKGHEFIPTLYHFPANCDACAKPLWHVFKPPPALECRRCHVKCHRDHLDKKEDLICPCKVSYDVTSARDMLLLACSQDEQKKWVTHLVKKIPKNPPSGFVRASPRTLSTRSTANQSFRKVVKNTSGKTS

[3] = target: T1, Rho-associated protein kinase 1; assay: Inhibition of ROCK1 assessed as ATP cunsumption at 96 uM relative to control
Procedure, shortened: (§1)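 ROCK1 enzyme reaction in 20 mM Tris-HCl pH 7.5, 10 mM MgCl2, 0.4 mM CaCl2, 0.15 mM EGTA, 0.1 mg/ml BSA. Compounds are run as an 11-point half-log series (final top 96 µM, 1% DMSO, 2–4 replicate wells) for 2 h at 30 °C. Readout is Easylite luminescence, normalized to DMSO and HMN-1152 controls. Values are means of ≥2 independent experiments.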
Target sequence in this assay (Q13464 2-1354 limits assumed): as above

GTM3 [4] = assay: Change in cellular morphology of human GTM3 cells assessed as decrease in vinculin staining intensity by immunofluorescence relative to control; format: functional, cell-based
Procedure, shortened: (§2)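 GTM-3 cells plated on glass coverslips one day before use, exposed to compound or DMSO control for 3 h, fixed in 2% paraformaldehyde in PBS 10 min at rt, then indirect immunofluorescence with anti-vinculin mAb and Alexa-488 anti-mouse F(ab')2 secondary; vinculin staining density and intensity compared with DMSO-treated cells.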

GTM3 [5] = assay: Change in cellular morphology of human GTM3 cells assessed as decrease in vinculin staining density by immunofluorescence relative to control; format: functional, cell-based; procedure, shortened: as §2
[6] = Cytotoxicity against human GTM3 cells up to 30 uM after 24 hrs; format: cell-based; details: gtm3, 24 h
[7] = target: T1, Rho-associated protein kinase 1; assay: Inhibition of ROCK1 assessed as ATP cunsumption at 96 uM; procedure, shortened: as §1
Target sequence in this assay (Q13464 2-1354 limits assumed): as above

[8] = target: T1, Rho-associated protein kinase 1; assay: Inhibition of ROCK1 assessed as ATP cunsumption relative to control; procedure, shortened: as §1
Target sequence in this assay (Q13464 2-1354 limits assumed): as above

[9] = Aqueous solubility of the compound; format: physicochemical; details: water (aqueous)
Cynomolgus monkey [10] = assay: Reduction of intraocular pressure in ocular hypertensive cynomolgus monkey at 250 ug/eye after 6 hrs; format: functional, Macaca fascicularis; design: scale not given: the % may be the effect or the level left
Cynomolgus monkey [11] = assay: Reduction of intraocular pressure in laser-induced ocular hypertensive cynomolgus monkey at 250 ug/eye after 6 hrs; format: functional, Macaca fascicularis; design: scale not given: the % may be the effect or the level left
Cynomolgus monkey [12] = assay: Reduction of intraocular pressure in laser-induced ocular hypertensive cynomolgus monkey at 250 ug/eye after 3 hrs; format: functional, Macaca fascicularis; design: scale not given: the % may be the effect or the level left
Cynomolgus monkey [13] = assay: Reduction of intraocular pressure in laser-induced ocular hypertensive cynomolgus monkey at 250 ug/eye after 1 hr; format: functional, Macaca fascicularis; design: scale not given: the % may be the effect or the level left
Cynomolgus monkey [14] = assay: Reduction of intraocular pressure in ocular hypertensive cynomolgus monkey at 250 ug/eye after 3 hrs; format: functional, Macaca fascicularis; design: scale not given: the % may be the effect or the level left
Cynomolgus monkey [15] = assay: Reduction of intraocular pressure in ocular hypertensive cynomolgus monkey at 250 ug/eye after 1 hr; format: functional, Macaca fascicularis; design: scale not given: the % may be the effect or the level left
[16] = target: Ribosomal protein S6 kinase beta-1 (Homo sapiens) (UniProt P23443); assay: Inhibition of p70S6K at 10 uM
Procedure, shortened: (§3)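 Single-concentration screen at 10 µM in functional assays of a commercial kinase panel; percent inhibition reported when at least 50%.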

[17] = target: T2, Serine/threonine-protein kinase Sgk1 (Homo sapiens) (UniProt O00141); assay: Inhibition of SGk1 at 10 uM; procedure, shortened: as §3
T2 sequence (whole entry): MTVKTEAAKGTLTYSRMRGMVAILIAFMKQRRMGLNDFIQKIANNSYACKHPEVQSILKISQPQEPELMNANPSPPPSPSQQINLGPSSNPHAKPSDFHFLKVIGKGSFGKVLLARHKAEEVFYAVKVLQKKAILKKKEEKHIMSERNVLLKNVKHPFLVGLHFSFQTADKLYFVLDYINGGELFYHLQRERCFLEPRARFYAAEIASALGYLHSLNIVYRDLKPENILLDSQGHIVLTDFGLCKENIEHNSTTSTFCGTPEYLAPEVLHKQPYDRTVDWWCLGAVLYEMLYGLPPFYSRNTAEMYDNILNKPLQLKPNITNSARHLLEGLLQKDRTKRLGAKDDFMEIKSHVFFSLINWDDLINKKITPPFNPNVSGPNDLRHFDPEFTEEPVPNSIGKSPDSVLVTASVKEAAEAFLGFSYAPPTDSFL

[18] = target: Aurora kinase B (Homo sapiens) (UniProt Q96GD4); assay: Inhibition of aurora B at 10 uM; procedure, shortened: as §3
Sequence of Aurora kinase B (Homo sapiens) (Q96GD4 whole entry): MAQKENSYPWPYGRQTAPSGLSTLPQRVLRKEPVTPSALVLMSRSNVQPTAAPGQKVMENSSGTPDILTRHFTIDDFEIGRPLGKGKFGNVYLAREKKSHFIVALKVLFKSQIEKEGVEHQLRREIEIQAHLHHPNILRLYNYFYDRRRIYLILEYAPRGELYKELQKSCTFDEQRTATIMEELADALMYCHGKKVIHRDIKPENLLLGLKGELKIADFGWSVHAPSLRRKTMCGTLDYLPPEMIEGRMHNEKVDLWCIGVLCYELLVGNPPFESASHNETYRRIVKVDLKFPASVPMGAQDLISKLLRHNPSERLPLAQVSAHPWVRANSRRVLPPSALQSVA

[19] = target: Serine/threonine-protein kinase N1 (Homo sapiens) (UniProt Q16512); assay: Inhibition of PKN1 at 10 uM; procedure, shortened: as §3
Sequence of Serine/threonine-protein kinase N1 (Homo sapiens) (Q16512 2-942 limits assumed): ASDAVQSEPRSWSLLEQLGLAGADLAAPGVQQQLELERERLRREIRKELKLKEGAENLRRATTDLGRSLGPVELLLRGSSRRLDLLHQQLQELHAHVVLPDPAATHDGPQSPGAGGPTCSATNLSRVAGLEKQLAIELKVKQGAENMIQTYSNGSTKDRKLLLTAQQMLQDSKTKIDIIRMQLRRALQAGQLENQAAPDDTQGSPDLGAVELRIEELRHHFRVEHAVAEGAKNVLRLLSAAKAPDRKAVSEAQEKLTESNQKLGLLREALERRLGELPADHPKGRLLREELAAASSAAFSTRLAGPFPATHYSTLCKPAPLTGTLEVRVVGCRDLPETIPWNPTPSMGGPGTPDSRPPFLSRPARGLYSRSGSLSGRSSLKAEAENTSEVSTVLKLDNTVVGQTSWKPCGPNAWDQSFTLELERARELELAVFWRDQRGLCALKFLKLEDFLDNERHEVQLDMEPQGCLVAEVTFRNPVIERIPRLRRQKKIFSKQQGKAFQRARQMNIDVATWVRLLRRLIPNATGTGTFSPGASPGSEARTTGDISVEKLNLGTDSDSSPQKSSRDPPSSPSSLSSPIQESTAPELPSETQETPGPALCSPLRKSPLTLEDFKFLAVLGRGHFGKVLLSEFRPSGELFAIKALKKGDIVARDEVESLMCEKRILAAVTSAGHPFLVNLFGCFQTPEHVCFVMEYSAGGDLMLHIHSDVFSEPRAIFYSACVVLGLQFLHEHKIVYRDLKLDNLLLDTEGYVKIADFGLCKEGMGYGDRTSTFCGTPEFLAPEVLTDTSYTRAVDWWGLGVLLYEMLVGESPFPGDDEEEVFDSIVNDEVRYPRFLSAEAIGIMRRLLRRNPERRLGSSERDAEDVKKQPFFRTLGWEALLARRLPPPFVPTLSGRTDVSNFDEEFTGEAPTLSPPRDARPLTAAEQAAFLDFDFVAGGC

[20] = target: Ribosomal protein S6 kinase alpha-5 (Homo sapiens) (UniProt O75582); assay: Inhibition of MSK1 at 10 uM; procedure, shortened: as §3
Sequence of Ribosomal protein S6 kinase alpha-5 (Homo sapiens) (O75582 whole entry, looked up): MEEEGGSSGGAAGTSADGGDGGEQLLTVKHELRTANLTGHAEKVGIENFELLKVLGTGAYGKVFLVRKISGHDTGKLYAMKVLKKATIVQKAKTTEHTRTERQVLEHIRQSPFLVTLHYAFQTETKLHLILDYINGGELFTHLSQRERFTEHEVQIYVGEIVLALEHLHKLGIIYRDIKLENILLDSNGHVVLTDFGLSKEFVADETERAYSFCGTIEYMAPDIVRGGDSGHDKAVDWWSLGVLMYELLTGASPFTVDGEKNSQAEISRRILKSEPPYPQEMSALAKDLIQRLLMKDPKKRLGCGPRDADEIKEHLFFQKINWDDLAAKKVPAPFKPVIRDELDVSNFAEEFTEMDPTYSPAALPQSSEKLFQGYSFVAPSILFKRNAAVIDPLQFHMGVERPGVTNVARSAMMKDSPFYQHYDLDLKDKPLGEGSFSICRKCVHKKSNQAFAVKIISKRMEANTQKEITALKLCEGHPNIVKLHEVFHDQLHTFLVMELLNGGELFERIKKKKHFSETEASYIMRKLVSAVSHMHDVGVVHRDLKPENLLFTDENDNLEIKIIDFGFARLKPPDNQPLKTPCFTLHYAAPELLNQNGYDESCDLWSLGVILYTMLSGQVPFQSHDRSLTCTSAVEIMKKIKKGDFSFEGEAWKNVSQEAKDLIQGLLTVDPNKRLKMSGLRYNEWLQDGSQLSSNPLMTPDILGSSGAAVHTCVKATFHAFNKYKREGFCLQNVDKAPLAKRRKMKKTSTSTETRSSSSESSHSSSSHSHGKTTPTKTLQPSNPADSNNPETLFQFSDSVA

[21] = Inhibition of PKA at 10 uM

IC50 [1]: 2200 nM
SMILES: Cc1c(-c2ccnc(N)n2)sc2ccc(CN)cc12

IC50 [1]: 10000 nM
SMILES: COC(=O)c1cccc(Cc2ccc3sc(-c4ccnc(N)n4)c(C)c3c2)c1

inhibition [2]: inactive | IC50 [1]: 1500 nM
SMILES: Cc1c(-c2ccnc(N)n2)sc2ccc(Cl)cc12

Emax [3]: 35% | IC50 [1]: 4200 nM
SMILES: Cc1c(-c2ccnc(N)n2)sc2ccc(-c3ccccc3)cc12

IC50 [1]: 30 nM
SMILES: Cc1c(-c2ccnc(N)n2)sc2ccc(C(N)CC(C)C)cc12 (racemic)

SMILES: Cc1cncc2cccc(S(=O)(=O)N3CCCNCC3C)c12 (stereo not drawn)
Activity (GTM3 [4]): Active | Activity (GTM3 [5]): Active

IC50 [1]: 60 nM
SMILES: Cc1c(-c2ccnc(N)n2)sc2ccc(C(N)C(C)C)cc12 (racemic)

IC50 [1]: 60 nM
SMILES: Cc1c(-c2ccnc(N)n2)sc2ccc(Cc3cccc(C(=O)O)c3)cc12

inhibition [2]: inactive | IC50 [1]: 28000 nM
SMILES: Cc1c(-c2ccncc2)sc2ccc(Cl)cc12

SMILES: C[C@@H](N)c1ccc(C(=O)Nc2ccnc3[nH]ccc23)cc1 [Y-39983]
Activity [6]: Non-toxic

Activity [7]: inactive | inhibition [2]: inactive | IC50 [1]: > 100000 nM
SMILES: Cc1c(-c2ccnc(N(C)C)n2)sc2ccc(Cl)cc12

Emax [8]: 46% | IC50 [1]: 20 nM
SMILES: COc1cccc(C(N)c2ccc3sc(-c4ccnc(N)n4)c(C)c3c2)c1 (racemic)

IC50 [1]: 20 nM
SMILES: Cc1c(-c2ccnc(N)n2)sc2ccc(C(N)c3ccccc3)cc12 (racemic)

Emax [8]: 56% | IC50 [1]: 90 nM
SMILES: COc1ccc(C(N)c2ccc3sc(-c4ccnc(N)n4)c(C)c3c2)cc1 (racemic)

inhibition [2]: inactive | IC50 [1]: 7100 nM
SMILES: Cc1c(-c2ccnc3[nH]ccc23)sc2ccc(Cl)cc12

solubility [9]: 40 µM (≈ 14.5 µg/mL) | IC50 [1]: 230 nM
SMILES: COc1cccc(Cc2ccc3sc(-c4ccnc(N)n4)c(C)c3c2)c1

inhibition [2]: inactive | IC50 [1]: 13000 nM
SMILES: Cc1c(-c2cc(N)ncn2)sc2ccc(Cl)cc12

Emax [8]: 67% | IC50 [1]: 50 nM
SMILES: Cc1cccc(C(N)c2ccc3sc(-c4ccnc(N)n4)c(C)c3c2)c1 (racemic)

IC50 [1]: 580 nM
SMILES: Cc1c(-c2ccnc(N)n2)sc2ccc(Cc3ccccc3)cc12

IC50 [1]: 140 nM
SMILES: CCC(N)c1ccc2sc(-c3ccnc(N)n3)c(C)c2c1 (racemic)

solubility [9]: 30 µM (≈ 10.5 µg/mL)
SMILES: Cc1c(-c2ccnc(N)n2)sc2ccc(Nc3cccc(O)c3)cc12

IC50 [1]: 30 nM
SMILES: Cc1c(-c2ccnc(N)n2)sc2ccc(C(N)c3cccc(Cl)c3)cc12 (racemic)

Emax [8]: 44% | inhibition [2]: inactive | IC50 [1]: 8300 nM
SMILES: Cc1c(-c2ccnc(N)c2)sc2ccc(Cl)cc12

IC50 [1]: 20 nM
SMILES: CCCC(N)c1ccc2sc(-c3ccnc(N)n3)c(C)c2c1 (racemic)
Activity (Cynomolgus monkey [10]): -12% | Activity (Cynomolgus monkey [11]): -26% | Activity (Cynomolgus monkey [12]): -24.1% | Activity (Cynomolgus monkey [13]): -19.6% | Activity (Cynomolgus monkey [14]): -13.9% | Activity (Cynomolgus monkey [15]): -20%

IC50 [1]: 38000 nM
SMILES: O=S(=O)(c1cccc2c(I)cccc12)N1CCCNCC1

IC50 [1]: 400 nM
SMILES: Cc1c(-c2ccnc(N)n2)sc2ccc(C(C)N)cc12 (racemic)

IC50 [1]: 9700 nM
SMILES: COc1ccccc1Cc1ccc2sc(-c3ccnc(N)n3)c(C)c2c1

inhibition [2]: inactive | IC50 [1]: > 10000 nM
SMILES: Cc1c(-c2c[nH]c3ncccc23)sc2ccc(Cl)cc12

IC50 [1]: 2900 nM
SMILES: Cc1c(-c2ccnc(N)n2)sc2ccccc12

IC50 [1]: 8600 nM
SMILES: Cc1c(-c2ccnc(N)n2)sc2ccc(Cc3cccc(C(F)(F)F)c3)cc12

IC50 [1]: 7200 nM
SMILES: COc1ccc(Cc2ccc3sc(-c4ccnc(N)n4)c(C)c3c2)cc1

Emax [8]: 17% | inhibition [2]: inactive | IC50 [1]: 1200 nM
SMILES: CNc1nccc(-c2sc3ccc(Cl)cc3c2C)n1

solubility [9]: 10 µM (≈ 3.47 µg/mL) | inhibition [16]: 55% | inhibition [17]: 61% | inhibition [18]: 82% | inhibition [19]: 53% | inhibition [20]: 94% | IC50 [1]: 20 nM | inhibition [21]: 67%
SMILES: Cc1c(-c2ccnc(N)n2)sc2ccc(Cc3cccc(O)c3)cc12
